Source: PubChem BioAssay (several laboratories)
This is a sample that favours compounds with a hit; in the whole collection about 5.7% have one here.
Calb FLC: affects C. albicans growth with fluconazole; C. albicans CaCi-2 (fluconazole-resistant clinical isolate) + fluconazole, Alamar Blue growth, 48 h; growth inhibition, % (test concentration not listed); 300,000 compounds, 0.57% hits;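 active = growth inhibition above about 58% in most replicates, limit read from the data, passing the limit was not always enough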;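 note: all wells also contain fluconazole at 8 µg/ml as a sub-toxic cotreatment; 0% = median of DMSO wells and 100% = median of geldanamycin control wells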
Beta cell apopt: beta cell apoptosis inhibition; INS-1E cytokine-induced death, ATP luminescence, 48 h; percent of positive-control rescue, neutral wells zero; protection from apoptosis, % (concentration not given with the values); 300,000 compounds, 0.8% hits;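 active = Every replicate reaches about 75%, or at least half do and their mean reaches it too, limit read from the data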;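 note: 0% = cytokine-treated negative control wells and 100% = positive control rescue; higher means more ATP so stronger rescue from cytokine killing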
T cruzi inh: T. cruzi replication inhibition | 300,000 compounds, 1.4% hits | AID 1885 | inhibition, % (concentration not given with the values) | T. cruzi beta-gal in NIH3T3, luminescence, 90 h;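 active = mean inhibition across valid replicates above about 55%, limit read from the data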;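 note: signal also drops with host cell toxicity which is not excluded here; 0% = plate median of DMSO wells and 100% = zero luminescence signal; higher percent means less beta-gal luminescence so fewer parasites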
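compound dosing = single 50 nL compound addition per well in DMSO | material = NIH/3T3 host cells with β-galactosidase reporter T. cruzi | input = 5,000 host fibroblasts per well | timing = ≥90 h infection period, 3 h prior cell attachment | read-out basis = percent inhibition of parasite-derived β-gal signal | detection = GalScreen β-gal luminescence, detergent lysis, 60 min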
CSC inhib: cancer stem cell inhibition; cancer stem cell-like cells viability, luminescence; inhibition, % at 7.5 µM; 300,000 compounds, 1.1% hits; AID 2717; in the data active = inhibition above about 75%; tested in HMLE shEcad cells
Mdm2 MdmX PPI: inhibitors of human Mdm2/MdmX interaction | O15151+Q00987 | SaOS-2 split-luciferase Mdm2/MdmX complementation, luminescence | inhibition, % at 8 µM | 330,000 compounds, 3% hits | AID 485346;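 active = inhibition of at least 50% at 8 µM in the primary screen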
Target sequence (O15151 whole entry, looked up): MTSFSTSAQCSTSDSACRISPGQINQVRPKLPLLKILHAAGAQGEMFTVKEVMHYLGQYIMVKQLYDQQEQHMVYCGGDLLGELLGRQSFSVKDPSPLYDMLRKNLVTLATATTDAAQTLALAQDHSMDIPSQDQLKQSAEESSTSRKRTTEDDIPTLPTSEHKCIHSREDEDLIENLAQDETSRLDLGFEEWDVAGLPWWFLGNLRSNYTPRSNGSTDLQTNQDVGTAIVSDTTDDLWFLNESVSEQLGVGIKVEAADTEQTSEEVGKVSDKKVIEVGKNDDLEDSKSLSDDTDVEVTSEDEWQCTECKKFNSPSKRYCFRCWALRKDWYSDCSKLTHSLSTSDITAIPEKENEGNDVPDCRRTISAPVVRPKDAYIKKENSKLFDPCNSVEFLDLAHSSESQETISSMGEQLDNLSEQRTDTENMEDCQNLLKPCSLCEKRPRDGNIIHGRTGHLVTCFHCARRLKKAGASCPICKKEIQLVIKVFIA
Target sequence (Q00987 whole entry, looked up): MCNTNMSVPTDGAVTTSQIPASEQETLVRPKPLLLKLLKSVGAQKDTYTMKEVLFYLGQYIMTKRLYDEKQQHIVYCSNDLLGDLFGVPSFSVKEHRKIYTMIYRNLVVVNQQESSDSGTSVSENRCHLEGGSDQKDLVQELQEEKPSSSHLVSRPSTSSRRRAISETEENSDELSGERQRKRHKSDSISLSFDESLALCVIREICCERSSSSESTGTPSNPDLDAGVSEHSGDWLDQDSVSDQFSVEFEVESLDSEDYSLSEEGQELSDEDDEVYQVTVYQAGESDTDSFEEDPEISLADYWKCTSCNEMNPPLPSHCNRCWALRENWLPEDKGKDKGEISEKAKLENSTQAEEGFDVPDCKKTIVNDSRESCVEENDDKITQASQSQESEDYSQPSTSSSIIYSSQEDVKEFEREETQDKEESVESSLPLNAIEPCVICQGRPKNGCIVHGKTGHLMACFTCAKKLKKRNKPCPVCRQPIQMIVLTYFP
SKKanGAS inh: blocks kanamycin growth of S. pyogenes SKKanGAS strain; BacTiter-Glo, 6 h; inhibition, % at 7.5 µM; 300,000 compounds, 1.3% hits;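 active = mean replicate score, as percent of positive control median, at least 50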;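 note: strain carries kanamycin resistance gene driven by streptokinase promoter and grows in 40 µg/ml kanamycin; loss of luminescence reflects streptokinase promoter inhibition or plain growth inhibition; 0% = median of DMSO wells and 100% = positive control at its reference dose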
* hit, by the source's call.

Results for CCOc1ccccc1N1CCN(C(=O)c2ccc3nc(N)sc3c2)CC1 ?
Beta cell apopt: -2; CSC inhib: 4; Mdm2 MdmX PPI: 25

How did Cc1ccc(S(=O)(=O)Nc2ccc(S(=O)(=O)Nc3nccs3)cc2)c([N+](=O)[O-])c1 do in these assays?
Calb FLC: -8; Beta cell apopt: -7; T cruzi inh: -14; CSC inhib: -4; Mdm2 MdmX PPI: 19; SKKanGAS inh: 2

Results for O=C(Nn1c(Cc2ccccc2)nc2ccccc2c1=O)c1c(O)c2cccc3c2n(c1=O)CCC3 ?
Calb FLC: 30; Beta cell apopt: -8; T cruzi inh: 49; CSC inhib: 18; Mdm2 MdmX PPI: 41; SKKanGAS inh: 71*

What do the screens show for `COc1ccc(/C=C/C(=O)NC(=S)NNC(=O)c2cccnc2)cc1OC`?
Calb FLC: -4; Beta cell apopt: -4; T cruzi inh: 9; CSC inhib: -9; Mdm2 MdmX PPI: 2; SKKanGAS inh: 19

Results for Oc1[nH]c(N=C2N=c3ccccc3=N2)c2ccccc12 ?
Calb FLC: 64; Beta cell apopt: 113*; T cruzi inh: 51; CSC inhib: 51; SKKanGAS inh: 82*

What do the screens show for `COc1cc(Cc2cc(N)nc(N)n2)cc(OC)c1OC`?
Calb FLC: -1; Beta cell apopt: -3; T cruzi inh: -14; CSC inhib: -9; Mdm2 MdmX PPI: 12; SKKanGAS inh: 71*

What do the screens show for `COCCCNC(=O)CC1C[C@H](C(=O)N2CCOCC2)[C@@]2(CCC3CCCC3)c3[nH]c4ccc(OC)cc4c3CCN2C1=O` (stereo partly specified)?
Mdm2 MdmX PPI: 13

Results for O=C(Nc1cccc(-c2cn3cccnc3n2)c1)c1ccco1 ?
Calb FLC: inconclusive; Beta cell apopt: 2; T cruzi inh: 68*; CSC inhib: -11; Mdm2 MdmX PPI: -26; SKKanGAS inh: 1

What do the screens show for `CCc1cc(CNC(=O)c2ccc(OC3CCN(CCc4ccccc4)CC3)cc2)on1`?
Calb FLC: -8; Beta cell apopt: -2; T cruzi inh: 11; CSC inhib: -6; Mdm2 MdmX PPI: 31; SKKanGAS inh: 1

How did CCOC(=O)C1CCN(C(=O)c2cccc(S(=O)(=O)N3c4ccccc4CC3C)c2)CC1 (stereo unspecified) do in these assays?
Beta cell apopt: -6; CSC inhib: -5; Mdm2 MdmX PPI: 2

What do the screens show for `COc1ccc(CNCCC2(C(C)C)CCOC(C)(C)C2)cc1` (stereo unspecified)?
Calb FLC: 11; Beta cell apopt: -2; T cruzi inh: 27; CSC inhib: -8; Mdm2 MdmX PPI: -4; SKKanGAS inh: 0

Results for O=c1c2ccccc2cnn1-c1nc2ccccc2[nH]1 ?
Calb FLC: 41; T cruzi inh: -12; SKKanGAS inh: 58*

What do the screens show for `O=S(=O)(c1ccc2nc(Nc3ccccc3)ccc2c1)N1CCCCC1`?
Calb FLC: 3; Beta cell apopt: 103*; T cruzi inh: 21; CSC inhib: 50; Mdm2 MdmX PPI: 33; SKKanGAS inh: -4

What do the screens show for `Cc1cccc(C)c1NC(=O)CN1CCN(CC(=O)NCC2(N3CCCCC3)CCCCC2)CC1`?
Beta cell apopt: 0; Mdm2 MdmX PPI: -21

How did O=C(NNC(=S)NC(=O)c1ccco1)c1ccc(F)cc1 do in these assays?
Calb FLC: -7; Beta cell apopt: 17; T cruzi inh: -14; CSC inhib: 20; Mdm2 MdmX PPI: -4; SKKanGAS inh: 83*

How did CC1(C)CC2(CC(c3ccccc3F)c3cc(Cl)c(O)cc3O2)NC(=S)N1 (stereo unspecified) do in these assays?
Calb FLC: inconclusive; Beta cell apopt: 8; T cruzi inh: 52; CSC inhib: 16; Mdm2 MdmX PPI: 24; SKKanGAS inh: 14

How did Cc1ccc(NC(=S)N2CCN(CCN3C(=O)c4cccc5cccc(c45)C3=O)CC2)cc1 do in these assays?
Calb FLC: -5; Beta cell apopt: 14; T cruzi inh: 74*; CSC inhib: 5; Mdm2 MdmX PPI: -9; SKKanGAS inh: 21

Results for COc1ccccc1N1CCN(C(=O)CCNS(=O)(=O)c2cc(Br)cnc2N)CC1 ?
Calb FLC: 4; Beta cell apopt: -6; T cruzi inh: 17; CSC inhib: 3; Mdm2 MdmX PPI: -9; SKKanGAS inh: 1

What do the screens show for `CC(C)(C)c1ccc(NC(=O)c2ccc(=O)[nH]n2)cc1`?
Calb FLC: -1; Beta cell apopt: -3; T cruzi inh: -2; CSC inhib: -2; Mdm2 MdmX PPI: -75; SKKanGAS inh: 2

What do the screens show for `CCOC(=O)c1csc(N/N=C2\CCCc3ccccc32)n1`?
Calb FLC: 1; Beta cell apopt: 5; T cruzi inh: -9; CSC inhib: 10; Mdm2 MdmX PPI: 12; SKKanGAS inh: 50*

How did O=[N+]([O-])c1cc(C(F)(F)F)ccc1N1CCC(O)CC1 do in these assays?
Calb FLC: 3; Beta cell apopt: -5; T cruzi inh: -8; CSC inhib: -9; Mdm2 MdmX PPI: 6; SKKanGAS inh: -1

What do the screens show for `O=C(NCCCl)NNC(=O)c1cc2ccccc2cc1O`?
Calb FLC: 29; Beta cell apopt: -3; T cruzi inh: -13; CSC inhib: 8; Mdm2 MdmX PPI: -8

Results for CCOC(=O)C(NC(=O)c1ccccc1Cl)(Nc1ccc(C)c(C)c1)C(F)(F)F (stereo unspecified) ?
Calb FLC: -21; Beta cell apopt: -2; T cruzi inh: 2; CSC inhib: -9; Mdm2 MdmX PPI: 3; SKKanGAS inh: 3

How did Cc1c(-c2cccc(NC(=O)c3ccco3)c2)nc2ncccn12 do in these assays?
Calb FLC: 8; Beta cell apopt: 3; T cruzi inh: 65*; CSC inhib: -1; Mdm2 MdmX PPI: 20; SKKanGAS inh: -1

What do the screens show for `CCOC(=O)c1c(O)cc(C)cc1Nc1ccccc1`?
Calb FLC: 0; Beta cell apopt: 0; T cruzi inh: 12; CSC inhib: -1; Mdm2 MdmX PPI: 11; SKKanGAS inh: 51*

Results for COc1cc(NC(=O)c2cc3nc(-c4ccccc4)cc(-c4ccccc4)n3n2)cc(OC)c1OC ?
Calb FLC: -4; Beta cell apopt: 30; T cruzi inh: 10; CSC inhib: 10; Mdm2 MdmX PPI: 28; SKKanGAS inh: 54*

Results for Cc1cccc(CSc2nc3nc(C)cc(C)n3n2)c1 ?
Calb FLC: 7; Beta cell apopt: 0; T cruzi inh: -1; CSC inhib: -24; Mdm2 MdmX PPI: 5; SKKanGAS inh: 5

Results for CCC(=O)Nc1cccc(-c2ccc(N3CCC(C)CC3)nn2)c1 ?
Calb FLC: 1; Beta cell apopt: 8; T cruzi inh: 3; CSC inhib: 7; Mdm2 MdmX PPI: -53; SKKanGAS inh: 1

What do the screens show for `O=C(Nc1ccc(N2CCOCC2)c(Cl)c1)c1ccc([N+](=O)[O-])o1`?
Calb FLC: 11; T cruzi inh: 22; SKKanGAS inh: 6
